Compounds with a hit are over-represented: about 1.7% of the library has one in this group of screens.
T cell modulator = modulators of CD8 T cell-vesicle binding, primary screen, mouse 2C CD8+ T cells, flow cytometry; 2C CD8+ T cell-vesicle binding; hits give low values; response (vesicle binding), % at 7 µM; 330,000 compounds, 0.068% hits; AID 2052, 2009;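 active means response, share of CD8 T cells binding vesicles, and their 90th percentile fluorescence all below set limits, cut at about 80% in these data, passing the limit was not always enough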;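 further: values below 100% mean blocked vesicle binding to the CD8+ T cells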
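Test system: purified 2C TCR transgenic mouse naive CD8+ T cells. Probe or stimulus: QL9-peptide-loaded Drosophila micro-vesicles bearing Ld, ICAM-1 and B7-1. Incubation: binding step 1.5 h, 37 °C, antibody labelling 20 min, ice. Measured by: flow cytometry of vesicle-bound cells.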
Myeloid diff 2 = induction of myeloid progenitor differentiation, primary screen, cell-based, flow cytometry, MLPCN library | ER-HoxA9 myeloid progenitors, lysozyme-GFP differentiation | calls only at 10 µM | 360,000 compounds, 1% hits | AID 624256, 2012;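 active means normalized GFP-positive differentiation at or above the plate's own cutoff, the solvent-only control mean plus 3 SD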;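 further: cells exposed to compound for four days before flow analysis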
Pemphigus Ab inh = inhibitors of pemphigus antibody binding to DSG3, primary screen, biochemical, bead-based, flow cytometry, scFv-GFP; binding (percent of control), % at 10 µM; DSG3-coupled beads, scFv-anti-DSG3-GFP binding; hits give low values; Desmoglein-3 (Homo sapiens), P32926; 310,000 compounds, 0.48% hits;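 active means binding more than 3 SD below its plate's average and above zero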;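 further: hits lower antibody fragment binding to DSG3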
Vif inh = HIV Vif self-association inhibitors, primary screen, imaging, HEK293T, single point | HEK293T cells, Vif self-association by quenched fluorescence, 24 h | inhibition, % at 7.49 µM | 340,000 compounds, 0.35% hits; in the data active means inhibition above about 50%, passing the limit was not always enough
Hits are given with their value; n = inactive; u = inconclusive; x = not tested or not shown; + = active, no number.

SMILES | T cell modulator | Myeloid diff 2 | Pemphigus Ab inh | Vif inh
CC(=O)c1ccc(NC(=S)NCC(c2ccco2)N2CCCC2)cc1 (configuration not stated) | n | + | n | n
COc1cccc(NC(=S)NC(=O)/C=C/c2ccco2)c1 | n | n | n | 102
O=C1C(=Cc2ccc(Br)o2)C(=O)c2ccccc21 | n | n | 94 | n
C[N+]1(C)CC2=Cc3ccccc3CC2C1 (configuration not stated) | n | n | n | n
Cc1c(=O)n(OCc2ccccn2)c2ccccc2[n+]1[O-] | n | n | n | n
O=S(=O)(NCc1nnnn1-c1ccc(F)cc1)c1ccc(F)cc1 | x | n | n | n
COc1ccc(NC(=O)C2Cc3c(-c4cccc(NC(C)=O)c4)ccnc3O2)cc1 (configuration not stated) | x | u | x | n
COC(=O)C[C@H]1C=C[C@@H](NC(=O)Nc2c(C)noc2C)[C@@H](CO)O1 | x | n | x | x
CN(C)C(=O)c1ccc(NC(=O)CSc2nnc(-c3cccs3)n2N)cc1 | n | n | x | n
CC(=O)c1cccc(NC(=O)c2ccc(-n3cncn3)c3ccoc23)c1 | x | n | x | n
N/C(=N/OC(=O)c1ccccc1Cl)c1ncc([N+](=O)[O-])s1 | n | + | n | n
O=C(C(=Cc1ccc(O)cc1)c1ccccc1)c1ccccc1 | x | n | x | x
CSCCC(NC(=O)c1ccccc1Br)C(=O)N1CCCCCCC1 (configuration not stated) | n | n | n | n
CC(C)(C)c1ccc(OCc2ccc(C(=O)Nc3cccnc3)o2)cc1 | n | u | n | n
COc1ccc(C(=O)Nc2nnc(Cc3cccs3)s2)cc1OC | n | + | n | n
COc1ccc(/C=N/NC(=O)c2ccn[nH]2)cc1Cn1nc(C)c([N+](=O)[O-])c1C | n | n | n | n
Cc1cc(C)c2cc(C#N)c(NCCCN)nc2c1 | x | n | x | x
O=C(Nc1ccc2nc(-c3cccs3)[nH]c2c1)c1ccco1 | n | + | n | x
Cc1onc(-c2c(F)cccc2Cl)c1C(=O)c1ccc(F)cc1 | n | n | 64 | n
COc1ccc(OC)c(C(O)c2ncc(-c3ccc(C(F)(F)F)cc3)[nH]2)c1 (configuration not stated) | x | n | x | n
COc1ccc(/C=N/NC(=O)CSc2n[nH]c(=O)[nH]c2=O)cc1 | n | n | n | n
Cc1ccc(-c2cc(-c3ccc(C)o3)nc(N)c2C#N)cc1 | n | + | n | n
Clc1ccc(/C(Cc2nc3ccccc3[nH]2)=N\Nc2ccccc2)cc1 | n | n | n | n
CCCCn1c(SCC(=O)N(CC)C2CCS(=O)(=O)C2)nc2cc(S(N)(=O)=O)ccc21 (configuration not stated) | n | n | 16.2 | n
Cc1noc(/C=C/N(C)C)c1S(=O)(=O)N1CCCC(C(=O)Nc2ccccc2F)C1 (configuration not stated) | n | + | n | n
SMILES | T cell modulator | Myeloid diff 2 | Pemphigus Ab inh | Vif inh
O=C(NCc1cccc(C(F)(F)F)c1)c1cccc2c1C(=O)c1ccc(N3CCC(Cc4ccccc4)CC3)cc1S2(=O)=O | n | + | n | 122.5
COc1cc(-c2cnc3c(NC=O)cc(-c4ccccc4Cl)cn23)cc(OC)c1OC | x | u | x | 58
Cc1ccc(NC(=O)COC(=O)[C@@H]2CC(O)CN2S(=O)(=O)c2ccc3c(c2)OCCO3)cc1 (some centres not stated) | n | n | n | n
O=S(=O)(c1ccc2oc(=S)[nH]c2c1)N1CCCCC1 | n | + | n | n
Cc1cc(C)cc(OCC(=O)OCC(=O)NCCC2=CCCCC2)c1 | n | n | -9.8 | n
Clc1ccc(-c2nnc(Sc3nc4ccccc4o3)c3ccccc23)cc1 | n | n | n | n
O=C(NCc1cccc(F)c1)c1cccc2c1C(=O)c1ccc(N3CCC(Cc4ccccc4)CC3)cc1S2(=O)=O | n | + | n | 121.2
CC1(C(=O)Nc2ccc(F)c(Cl)c2)Cc2c(-c3ccc(C(N)=O)cc3)ccnc2O1 (configuration not stated) | x | n | x | n
Cc1ccccc1-n1nc2c(c1NC(=O)c1ccc(Br)o1)CSC2 | n | n | 87 | n
COC(=O)C[C@H]1CC[C@H](NS(=O)(=O)c2cn(C)cn2)[C@@H](CO)O1 | x | n | x | x
NC(=O)c1sc2nc(-c3ccccc3)c3c(c2c1N)CCCC3 | n | + | n | n
CC1CCc2sc(C(=O)NN=C3CCC(c4ccccc4)CC3)cc2C1 (configuration not stated) | n | + | n | n
Cc1ccn2c(NC3CCCCC3)c(-c3cccc(-c4cccc(Cl)c4)c3)nc2c1 | n | + | x | n
CC1=Nc2cc(C(=O)O)ccc2Sc2c(C)ccc(C)c21 | n | n | n | 69

Screening results as filed in PubChem BioAssay.
